In experiment [1] the target is Mitogen-activated protein kinase 9 (Homo sapiens, UniProt P45984). In words: Inhibition of human JNK2. The essentials:
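Radiometric SPA kinase assay: 0.5 µg recombinant preactivated GST-JNK2, 1 µg biotinylated GST-c-Jun, and 2 µM [33P]γ-ATP (2 nCi/µL). Buffer was 50 mM Tris-HCl pH 8.0, 10 mM MgCl2, 1 mM DTT and 100 µM NaVO4, with or without inhibitor, 120 min at rt. Stopped with streptavidin SPA beads, 5 mM EDTA, 0.1% Triton X-100 and 50 µM ATP in PBS; 60 min. Beads were centrifuged, washed, and counted by scintillation.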

The target of experiment [2] is Protein kinase C gamma type (Homo sapiens) (UniProt P05129). In words: Percentage activity of human PKC gamma in the presence of 10 uM of compound and 10 uM of ATP in comparison with control.
In experiment [3] the target is CDK3/cyclin E (Homo sapiens) (UniProt P24864+O96020+Q00526). In words: Percentage activity of human CDK3 (with cyclin E) in the presence of 10 uM of compound and 10 uM of ATP in comparison with control. Type of experiment: protein-complex assay.
Experiment [4] deals with Receptor-type tyrosine-protein kinase FLT3 (Homo sapiens) (UniProt P36888). In words: Percentage activity of human Flt3 in the presence of 10 uM of compound and 10 uM of ATP in comparison with control.
Experiment [5] addresses Protein kinase C delta type (Homo sapiens) (UniProt Q05655). In words: Percentage activity of human PKC delta in the presence of 10 uM of compound and 10 uM of ATP in comparison with control.
In experiment [6] the target is Dual specificity mitogen-activated protein kinase kinase 6 (Homo sapiens) (UniProt P52564). In words: Percentage activity of human MKK6 in the presence of 10 uM of compound and 10 uM of ATP in comparison with control.
For experiment [7], the system named is SCG. In words: Cell activity of JNK inhibitors in neuronal apoptosis assay in SCG cells, percentage rescued neurons at 3 uM compound concentration after 48 hours. Type of experiment: functional, Rattus norvegicus. Summed up:
(§1)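 They were cultured in Leibowitz medium with 5% rat serum, 0.75 µg/mL NGF 7S and arabinosine C 10^-5 M. On day 4, medium was switched to 10 µg/mL anti-NGF antibody without NGF or AraC, with inhibitor in 1% DMSO. After 24 h, cells were refed initial medium minus AraC. After another 24 h, viability was read by MTT (0.5 mg/mL, 30 min, 37 °C), OD 590 nm.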

The target in experiment [8] is Protein kinase C theta type (Homo sapiens) (UniProt Q04759). In words: Percentage activity of human PKC theta in the presence of 10 uM of compound and 10 uM of ATP in comparison with control.
Experiment [9] addresses Cyclin-dependent kinase 7/ cyclin H (Homo sapiens) (UniProt P51946+P50613). In words: Percentage activity of human CDK7 with cyclin H/MAT1) in the presence of 10 uM of compound and 10 uM of ATP in comparison with control. In kind it is protein-complex assay.
For another experiment, the species on record is Homo sapiens. In words: Percentage activity of human Rsk2 in the presence of 10 uM of compound and 10 uM of ATP in comparison with control.
Experiment [10] addresses Ribosomal protein S6 kinase alpha-5 (Homo sapiens) (UniProt O75582). In words: Percentage activity of human MSK1 in the presence of 10 uM of compound and 10 uM of ATP in comparison with control.
Experiment [11] has as its target Tyrosine-protein kinase Blk (Mus musculus) (UniProt P16277). In words: Percentage activity of mouse Blk in the presence of 10 uM of compound and 10 uM of ATP in comparison with control.
Experiment [12] concerns the target RAF proto-oncogene serine/threonine-protein kinase (Homo sapiens) (UniProt P04049). In words: Percentage activity of human c-RAF in the presence of 10 uM of compound and 10 uM of ATP in comparison with control.
For experiment [13], the target named is Fibroblast growth factor receptor 3 (Homo sapiens) (UniProt P22607). In words: Percentage activity of human FGFR3 in the presence of 10 uM of compound and 10 uM of ATP in comparison with control.
The target of experiment [14] is Dual specificity mitogen-activated protein kinase kinase 1 (Homo sapiens) (UniProt Q02750). In words: Percentage activity of human MEK1 in the presence of 10 uM of compound and 10 uM of ATP in comparison with control.
Experiment [15] deals with Mitogen-activated protein kinase 12 (Homo sapiens) (UniProt P53778). In words: Percentage activity of human SAPK3 in the presence of 10 uM of compound and 10 uM of ATP in comparison with control.
For experiment [16], the target named is Calcium/calmodulin-dependent protein kinase type IV (Homo sapiens) (UniProt Q16566). In words: Percentage activity of human CaMKiV in the presence of 10 uM of compound and 10 uM of ATP in comparison with control.
The test system of experiment [17] is SCG. In words: Cell activity of JNK inhibitors in neuronal apoptosis assay in SCG cells, percentage rescued neurons at 1uM compound concentration after 48 hours. Type of experiment: functional, Rattus norvegicus. Summed up: as §1
The target of experiment [18] is Insulin-like growth factor 1 receptor (Homo sapiens) (UniProt P08069). In words: Percentage activity of human IGF-1R in the presence of 10 uM of compound and 10 uM of ATP in comparison with control.
Experiment [19] deals with Ribosomal protein S6 kinase (P70S6K) (Homo sapiens) (UniProt Q9UBS0+P23443). In words: Percentage activity of human p70S6K in the presence of 10 uM of compound and 10 uM of ATP in comparison with control. In kind it is protein-complex assay.
In experiment [20] the test system is SCG. In words: Cell activity of JNK inhibitors in neuronal apoptosis assay in SCG cells, percentage rescued neurons at 10uM compound concentration after 48 hours. Type of experiment: functional, Rattus norvegicus. The essentials: as §1
The next experiment deals with Saccharomyces cerevisiae. In words: Percentage activity of yeast CK1 in the presence of 10 uM of compound and 10 uM of ATP in comparison with control.
Experiment [21] has as its target Mitogen-activated protein kinase 1 (Homo sapiens) (UniProt P28482). In words: Percentage activity of human MAPK1 in the presence of 10 uM of compound and 10 uM of ATP in comparison with control.
Experiment [22] addresses Tyrosine-protein kinase ZAP-70 (Homo sapiens) (UniProt P43403). In words: Percentage activity of human ZAP-70 in the presence of 10 uM of compound and 10 uM of ATP in comparison with control.

Chain of Tyrosine-protein kinase ZAP-70 (Homo sapiens) (P43403 whole entry): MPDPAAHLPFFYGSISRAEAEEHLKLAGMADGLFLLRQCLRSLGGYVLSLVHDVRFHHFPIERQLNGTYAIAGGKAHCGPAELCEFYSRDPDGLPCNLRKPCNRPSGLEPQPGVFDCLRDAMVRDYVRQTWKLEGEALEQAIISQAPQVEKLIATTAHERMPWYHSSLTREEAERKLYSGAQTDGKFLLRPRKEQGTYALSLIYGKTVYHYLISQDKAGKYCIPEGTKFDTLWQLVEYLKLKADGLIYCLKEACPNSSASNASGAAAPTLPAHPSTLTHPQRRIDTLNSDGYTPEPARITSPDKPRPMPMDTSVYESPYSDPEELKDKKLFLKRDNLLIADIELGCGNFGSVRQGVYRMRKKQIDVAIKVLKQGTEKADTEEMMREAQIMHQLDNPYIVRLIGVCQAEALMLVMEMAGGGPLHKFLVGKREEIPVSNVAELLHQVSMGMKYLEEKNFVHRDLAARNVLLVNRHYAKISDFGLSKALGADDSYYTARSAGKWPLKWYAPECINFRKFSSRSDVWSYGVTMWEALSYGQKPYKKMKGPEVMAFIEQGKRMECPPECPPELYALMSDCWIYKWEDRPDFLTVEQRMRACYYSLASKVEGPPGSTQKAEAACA
Chain of Dual specificity mitogen-activated protein kinase kinase 6 (Homo sapiens) (P52564 whole entry): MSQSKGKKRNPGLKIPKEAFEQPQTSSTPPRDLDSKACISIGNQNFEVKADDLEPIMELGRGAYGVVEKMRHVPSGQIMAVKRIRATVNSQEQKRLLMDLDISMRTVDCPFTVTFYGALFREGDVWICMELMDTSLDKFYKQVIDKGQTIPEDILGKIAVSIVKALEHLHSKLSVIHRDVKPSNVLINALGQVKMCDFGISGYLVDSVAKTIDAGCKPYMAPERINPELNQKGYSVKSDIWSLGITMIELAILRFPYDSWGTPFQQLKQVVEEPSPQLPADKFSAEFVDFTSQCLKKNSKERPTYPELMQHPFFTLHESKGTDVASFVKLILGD
Chain of CDK3/cyclin E (Homo sapiens) (O96020 whole entry, looked up): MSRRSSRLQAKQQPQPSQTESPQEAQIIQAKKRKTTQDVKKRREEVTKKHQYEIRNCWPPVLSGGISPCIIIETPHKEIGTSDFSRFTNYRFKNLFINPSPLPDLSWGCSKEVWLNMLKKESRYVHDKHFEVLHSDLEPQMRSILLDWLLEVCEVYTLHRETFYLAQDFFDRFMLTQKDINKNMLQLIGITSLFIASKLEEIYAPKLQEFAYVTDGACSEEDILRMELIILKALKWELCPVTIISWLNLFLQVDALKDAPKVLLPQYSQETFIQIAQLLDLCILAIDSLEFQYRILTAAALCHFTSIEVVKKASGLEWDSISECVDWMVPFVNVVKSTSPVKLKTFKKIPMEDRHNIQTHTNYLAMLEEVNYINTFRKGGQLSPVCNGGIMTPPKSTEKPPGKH
Chain of CDK3/cyclin E (Homo sapiens) (P24864 whole entry, looked up): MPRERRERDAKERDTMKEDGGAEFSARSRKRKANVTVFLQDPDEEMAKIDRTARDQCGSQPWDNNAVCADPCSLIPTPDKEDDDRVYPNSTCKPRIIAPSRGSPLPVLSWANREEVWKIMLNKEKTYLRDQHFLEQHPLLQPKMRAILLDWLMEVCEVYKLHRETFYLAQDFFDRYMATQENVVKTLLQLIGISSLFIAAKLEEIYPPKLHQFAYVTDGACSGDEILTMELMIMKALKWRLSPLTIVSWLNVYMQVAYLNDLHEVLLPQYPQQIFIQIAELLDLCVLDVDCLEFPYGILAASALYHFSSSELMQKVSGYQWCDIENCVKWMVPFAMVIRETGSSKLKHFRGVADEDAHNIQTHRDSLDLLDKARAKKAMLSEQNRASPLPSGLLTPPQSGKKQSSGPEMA
Chain of CDK3/cyclin E (Homo sapiens) (Q00526 whole entry, looked up): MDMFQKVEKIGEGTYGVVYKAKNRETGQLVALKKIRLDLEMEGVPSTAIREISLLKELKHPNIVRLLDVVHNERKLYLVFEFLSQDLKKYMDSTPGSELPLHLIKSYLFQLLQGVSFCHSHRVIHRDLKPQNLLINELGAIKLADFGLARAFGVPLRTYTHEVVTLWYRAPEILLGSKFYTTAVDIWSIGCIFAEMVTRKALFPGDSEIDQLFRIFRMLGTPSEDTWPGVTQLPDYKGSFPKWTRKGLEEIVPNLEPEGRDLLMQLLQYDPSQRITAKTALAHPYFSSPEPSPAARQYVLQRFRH
Chain of RAF proto-oncogene serine/threonine-protein kinase (Homo sapiens) (P04049 whole entry): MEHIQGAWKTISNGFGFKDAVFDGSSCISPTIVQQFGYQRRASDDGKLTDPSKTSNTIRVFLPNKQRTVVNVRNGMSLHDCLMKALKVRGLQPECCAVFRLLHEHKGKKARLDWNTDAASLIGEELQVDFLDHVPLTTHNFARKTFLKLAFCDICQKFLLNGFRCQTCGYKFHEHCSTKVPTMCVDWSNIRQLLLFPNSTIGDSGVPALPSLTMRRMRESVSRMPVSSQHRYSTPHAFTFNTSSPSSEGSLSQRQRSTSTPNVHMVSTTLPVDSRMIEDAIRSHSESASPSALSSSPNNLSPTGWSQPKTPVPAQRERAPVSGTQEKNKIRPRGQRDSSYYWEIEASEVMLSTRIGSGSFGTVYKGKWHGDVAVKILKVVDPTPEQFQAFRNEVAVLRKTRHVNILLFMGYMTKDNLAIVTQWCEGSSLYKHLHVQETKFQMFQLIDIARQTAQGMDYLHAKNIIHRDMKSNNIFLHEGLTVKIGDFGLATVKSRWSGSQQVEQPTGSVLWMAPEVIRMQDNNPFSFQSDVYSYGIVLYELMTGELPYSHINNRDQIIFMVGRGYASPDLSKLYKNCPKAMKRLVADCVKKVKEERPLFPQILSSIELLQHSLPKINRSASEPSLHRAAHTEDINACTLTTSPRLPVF
Chain of Protein kinase C delta type (Homo sapiens) (Q05655 whole entry, looked up): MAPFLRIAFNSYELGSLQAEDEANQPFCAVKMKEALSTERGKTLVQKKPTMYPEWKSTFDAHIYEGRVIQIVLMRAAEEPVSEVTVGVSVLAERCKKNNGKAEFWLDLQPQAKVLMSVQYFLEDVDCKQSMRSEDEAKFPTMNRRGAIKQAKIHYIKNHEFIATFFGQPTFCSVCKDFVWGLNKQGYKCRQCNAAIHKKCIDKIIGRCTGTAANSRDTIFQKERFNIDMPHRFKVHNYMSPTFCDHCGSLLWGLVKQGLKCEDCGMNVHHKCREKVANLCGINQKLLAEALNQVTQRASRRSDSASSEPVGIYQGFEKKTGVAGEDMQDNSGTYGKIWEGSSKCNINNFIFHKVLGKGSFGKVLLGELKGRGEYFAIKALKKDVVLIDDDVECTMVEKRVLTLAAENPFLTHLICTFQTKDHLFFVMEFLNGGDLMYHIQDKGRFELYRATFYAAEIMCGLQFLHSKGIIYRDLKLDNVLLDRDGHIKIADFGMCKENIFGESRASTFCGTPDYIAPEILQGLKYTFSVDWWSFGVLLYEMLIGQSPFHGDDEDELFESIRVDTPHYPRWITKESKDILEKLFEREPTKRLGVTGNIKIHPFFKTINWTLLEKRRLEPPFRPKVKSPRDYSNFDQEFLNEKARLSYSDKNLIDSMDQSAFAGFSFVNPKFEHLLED
Chain of Tyrosine-protein kinase Blk (Mus musculus) (P16277 whole entry): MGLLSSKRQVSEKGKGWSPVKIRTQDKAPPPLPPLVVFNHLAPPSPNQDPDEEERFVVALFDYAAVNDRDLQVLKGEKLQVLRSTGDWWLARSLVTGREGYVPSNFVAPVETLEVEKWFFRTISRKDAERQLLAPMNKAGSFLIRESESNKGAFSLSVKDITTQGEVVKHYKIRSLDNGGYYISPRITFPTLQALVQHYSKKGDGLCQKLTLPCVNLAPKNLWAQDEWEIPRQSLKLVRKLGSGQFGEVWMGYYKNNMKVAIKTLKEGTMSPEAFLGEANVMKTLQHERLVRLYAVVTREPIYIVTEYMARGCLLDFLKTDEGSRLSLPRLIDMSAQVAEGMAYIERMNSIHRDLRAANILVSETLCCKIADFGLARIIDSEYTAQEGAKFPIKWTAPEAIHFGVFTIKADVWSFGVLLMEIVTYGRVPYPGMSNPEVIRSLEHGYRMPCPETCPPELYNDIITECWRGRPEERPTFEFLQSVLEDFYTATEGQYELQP
Chain of Mitogen-activated protein kinase 1 (Homo sapiens) (P28482 whole entry): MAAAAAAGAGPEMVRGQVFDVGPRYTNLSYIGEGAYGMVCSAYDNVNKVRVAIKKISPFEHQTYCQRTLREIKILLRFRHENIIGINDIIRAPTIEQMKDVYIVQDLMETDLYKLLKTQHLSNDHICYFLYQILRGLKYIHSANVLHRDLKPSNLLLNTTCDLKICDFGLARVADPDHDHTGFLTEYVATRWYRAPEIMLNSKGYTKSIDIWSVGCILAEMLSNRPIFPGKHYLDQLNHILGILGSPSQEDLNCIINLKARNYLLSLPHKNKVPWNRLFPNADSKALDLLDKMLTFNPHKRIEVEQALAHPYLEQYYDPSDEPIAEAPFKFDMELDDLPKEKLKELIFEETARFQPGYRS

`O=C(NCc1ccc(S(=O)(=O)N2CCC(n3nnc4ccccc43)CC2)s1)c1ccc(Cl)cc1`: the midpoint of inhibition in experiment [1], the IC50, lay at 650 nM. Further, the Activity was found to be 79% in [2]; 97% in experiment [3]; 78% in [4]; 95% in experiment [5]; 106% in [6]; 113% in [8]. Further, the Activity came to 94% in experiment [9]; 77% in the experiment listed under Homo sapiens; 86% in experiment [10]; 78% in experiment [11]; 93% in [12]; 76% in experiment [13]. In addition, the Activity in experiment [14] is 98%; in [15], 106%; in experiment [16] it was 93%; in experiment [18], 108%; in experiment [19], 77%; with Saccharomyces cerevisiae, 85%. In addition, the Activity stood at 97% in [21] and 121% in experiment [22]. Moreover, the Rescued neurons is reported as 25.2% in the experiment with SCG [7], 2.2% in the experiment on SCG [17] and 56% in the experiment with SCG [20].

For the origin of these results see ChEMBL document CHEMBL1137942, “Design, synthesis, and biological activity of novel, potent, and selective (benzoylaminomethyl)thiophene sulfonamide inhibitors of c-Jun-N-terminal kinase” (J Med Chem, 2004).
